In ChEMBL document CHEMBL1137269, “Identification of substituted 4-aminopiperidines and 3-aminopyrrolidines as potent MCH-R1 antagonists for the treatment of obesity” (Bioorg Med Chem Lett, 2006):

How the values were obtained:
[1] = target: T1, Melanin-concentrating hormone receptor 1 (Homo sapiens, UniProt Q99705); assay: Binding activity against human MCH-R1
Summary of the method: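 Whole-cell competition binding in HEK-293 cells overexpressing MCH-R1 (SLC-1). Cells were incubated with varying compound concentrations plus 25 nM europium-labelled MCH, then washed free of unbound label, and residual bound europium-MCH was quantified. Non-specific binding was defined with unlabelled MCH. Values are means of at least two experiments unless indicated otherwise.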

[2] = target: T1, Melanin-concentrating hormone receptor 1; assay: Inhibition of MCH-mediated calcium release by CHO cells expressing human MCH-R1; assay type: functional, cell-based

T1 sequence (Q99705 whole entry): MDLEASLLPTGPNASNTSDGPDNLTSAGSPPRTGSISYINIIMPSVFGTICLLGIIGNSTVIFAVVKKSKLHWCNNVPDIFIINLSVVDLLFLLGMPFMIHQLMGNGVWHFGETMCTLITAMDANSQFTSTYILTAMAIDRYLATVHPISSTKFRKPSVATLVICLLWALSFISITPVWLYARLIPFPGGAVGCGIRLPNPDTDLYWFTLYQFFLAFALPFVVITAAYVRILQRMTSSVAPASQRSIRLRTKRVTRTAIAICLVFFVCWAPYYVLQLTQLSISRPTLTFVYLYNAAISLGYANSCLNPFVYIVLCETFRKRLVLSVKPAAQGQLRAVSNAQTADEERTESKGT

| Ki [1] [nM] | IC50 [2] [nM] | Structure (SMILES) |
| --- | --- | --- |
| 505 |  | COc1cc(OC)cc(C(=O)NC2CCN(CC[C@H](O)c3ccccc3)CC2)c1 |
| 169 |  | COc1cc(OC)cc(C(=O)N(C)C2CCN(Cc3ccc4ccccc4c3)CC2)c1 |
| 17 | 42 | COc1cc(OC)cc(C(=O)N[C@@H]2CCN(C/C=C/c3ccccc3)C2)c1 |
| 86 |  | COc1cc(OC)cc(C(=O)NC2(C)CCN(Cc3ccc4ccccc4c3)CC2)c1 |
| > 100000 |  | COc1cc(OC)cc(C(=O)NC2CCCN(Cc3ccc4ccccc4c3)C2)c1 (centres undefined) |
| 484 |  | COc1cc(OC)cc(C(=O)N[C@H]2CCN(Cc3ccc4ccccc4c3)C2)c1 |
| 133 |  | COc1cc(OC)cc(C(=O)N[C@@H]2CCN(Cc3ccc4ccccc4c3)C[C@H]2C)c1 |
| 27 | 62 | COc1cc(OC)cc(C(=O)NC2CCN(Cc3ccc4ccccc4c3)CC2)c1 |
| 25 |  | COc1cc(OC)cc(C(=O)NC2CCN(C(C)c3ccc4ccccc4c3)CC2)c1 (centres undefined) |
| 125 | 109 | O=C(NC1CCN(Cc2ccc3cc(F)ccc3c2)CC1)c1ccccc1 |
| 9 |  | O=C(NC1CCN(Cc2ccc3ccccc3c2)CC1)c1cc(F)c(F)c(F)c1 |
| 65 |  | O=C(NC1CCN(Cc2ccc3ccccc3c2)CC1)c1cc(F)cc(F)c1 |
| > 100000 |  | COc1cc(OC)cc(C(=O)NC2CCN(CCCc3ccccc3)CC2)c1 |
| 13 |  | COc1cc(C(=O)NC2CCN(Cc3ccc4ccccc4c3)CC2)ccc1F |
| 136 |  | COc1cc(OC)cc(C(=O)NC2CCN(CC3CCc4ccccc4C3)CC2)c1 (centres undefined) |
| > 100000 |  | O=C(NCc1ccc(F)c(F)c1)[C@@H]1[C@@H]2CN(Cc3ccc4ccccc4c3)C[C@@H]21 |
| > 100000 |  | COc1cc(OC)cc(C(=O)NCCCNCc2ccc3ccccc3c2)c1 |
| 18 | 52 | O=C(NC1CCN(Cc2ccc3ccccc3c2)CC1)c1ccc(F)c(F)c1 |
| 625 |  | COc1cc(OC)cc(C(=O)NC2CCN(Cc3ccc4ccccc4n3)CC2)c1 |
| 8070 |  | COc1cc(OC)cc(C(=O)N[C@@H]2CCN(Cc3ccccc3)C2)c1 |
| 62 |  | COc1cc(C(=O)N[C@@H]2CCN(Cc3ccc4ccccc4c3)C2)ccc1F |
| 36 |  | O=C(NC1CCN(Cc2ccc3ccccc3c2)CC1)c1ccc(F)cc1 |

| Ki [1] [nM] | IC50 [2] [nM] | Structure (SMILES) |
| --- | --- | --- |
| > 100000 |  | COc1cc(OC)cc(C(=O)NC2CC(C)(C)N(Cc3ccc4ccccc4c3)C(C)(C)C2)c1 |
| 170 |  | COc1cc(OC)cc(C(=O)N[C@@H]2CCN(Cc3ccc4ccccc4c3)C[C@@H]2C)c1 |
| 205 |  | COc1cc(OC)cc(C(=O)NC2CCN(Cc3ccc(Cl)c(Cl)c3)CC2)c1 |
| 142 |  | COc1cc(OC)cc(C(=O)NC2CCN(Cc3cc4ccccc4n3C)CC2)c1 |
| 12 |  | COc1cc(OC)cc(C(=O)NC2CCN(C/C=C/c3ccccc3)CC2)c1 |
| 99 |  | COc1cc(OC)cc(C(=O)NC2CCN(Cc3ccc4cc(OC)ccc4c3)CC2)c1 |
| 7 | 18 | COc1cc(OC)cc(C(=O)N[C@@H]2CCN(Cc3ccc4ccccc4c3)C2)c1 |
| 40 |  | O=C(NCc1ccc(F)c(F)c1)[C@H]1[C@@H]2CN(Cc3ccc4ccccc4c3)C[C@@H]21 |
| 32 |  | COc1cc(OC)cc(C(=O)NC2CCN(Cc3ccc4cc(F)ccc4c3)CC2)c1 |
| 23 |  | COc1cc(OC)cc(C(=O)N[C@@H]2CCN(C(C)/C=C/c3ccccc3)C2)c1 (some centres undefined) |
| 302 |  | COc1cc(OC)cc(C(=O)NC2CCN(Cc3ccccc3)CC2)c1 |
| 67 |  | COc1cccc(C(=O)N[C@@H]2CCN(Cc3ccc4ccccc4c3)C2)c1 |
| 232 |  | O=C(NC1CCN(Cc2ccc3ccccc3c2)CC1)c1ccc(Cl)cc1 |
| 1000 |  | COc1ccc(C(=O)NC2CCN(Cc3ccc4ccccc4c3)CC2)cc1OC |
| 286 |  | COc1cc(C(=O)NC2CCN(Cc3ccc4ccccc4c3)CC2)cc(OC)c1OC |
| 347 | 948 | O=C(NC1CCN(Cc2ccc3ccccc3c2)CC1)c1ccccc1 |
| 12 |  | COc1cc(OC)cc(C(=O)N[C@@H]2CCN(C(C)c3ccc4ccccc4c3)C2)c1 (some centres undefined) |
| 29 |  | COc1cccc(C(=O)NC2CCN(Cc3ccc4ccccc4c3)CC2)c1 |
| 570 |  | O=C(NC1CCN(Cc2ccc3ccccc3c2)CC1)c1cccc(O)c1 |
| 56 |  | CCOc1cc(OCC)cc(C(=O)NC2CCN(Cc3ccc4ccccc4c3)CC2)c1 |
| 125 |  | CN(C)c1cccc(C(=O)NC2CCN(Cc3ccc4ccccc4c3)CC2)c1 |
